From PubChem
mABHD4 FP – inhibitors of mouse ABHD4; inhibition, % at 8.92 µM; Q8VD66; hit rate 0.54% among 370,000; AID 720543; purified mABHD4, FP-Rh probe fluorescence polarization;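 active = inhibition exceeding the mean over every tested compound plus 3 SD, cut at about 30% in these data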;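 also: 0% = plate median of compound wells and 100% = S159A mutant with DMSO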
Target sequence (Q8VD66 whole entry, looked up): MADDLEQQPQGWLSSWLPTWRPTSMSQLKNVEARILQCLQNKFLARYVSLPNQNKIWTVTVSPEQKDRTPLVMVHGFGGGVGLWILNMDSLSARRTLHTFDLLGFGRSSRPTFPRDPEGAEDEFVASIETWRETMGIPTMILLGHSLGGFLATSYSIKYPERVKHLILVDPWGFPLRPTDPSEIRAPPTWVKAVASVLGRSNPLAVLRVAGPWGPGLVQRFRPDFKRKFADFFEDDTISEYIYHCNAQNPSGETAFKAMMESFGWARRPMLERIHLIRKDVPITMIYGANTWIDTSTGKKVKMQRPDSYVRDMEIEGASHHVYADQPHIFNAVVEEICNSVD
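assay system = mABHD4 protein | compound dosing = single nominal dose of 8.92 µM, 0.89% DMSO final | read-out basis = percent inhibition of probe binding, normalized to plate controls | schedule = Enzyme–compound pre-incubation 45 min, then probe 60 min, both 25 °C | detection = fluorescence polarization, excitation 525 nm, emission 598 nm, BODIPY TMR filters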
SIAE inh – blocks human sialic acid acetylesterase. Q9HAT2. SIAE FP-Rh probe binding, fluorescence polarization. inhibition, % at 9.66 µM. hit rate 0.69% among 370,000. AID 1053197;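 active = inhibition above a cutoff: mean of compounds within the control limits plus 3 SD of those, cut at about 17% in these data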;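 also: 0% = plate median of compound wells and 100% = probe without SIAE protein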
PRMT1 FP inh – PRMT1 (human) inhibition, primary screen | Q99873 | hit rate 1.3% among 370,000 | recombinant PRMT1, activity-based probe fluorescence polarization | AID 652257 | inhibition, % at 2.79 µM;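 active = inhibition above about 21% made by adding two undisclosed values, limit read from the data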
Target sequence (Q99873 whole entry, looked up): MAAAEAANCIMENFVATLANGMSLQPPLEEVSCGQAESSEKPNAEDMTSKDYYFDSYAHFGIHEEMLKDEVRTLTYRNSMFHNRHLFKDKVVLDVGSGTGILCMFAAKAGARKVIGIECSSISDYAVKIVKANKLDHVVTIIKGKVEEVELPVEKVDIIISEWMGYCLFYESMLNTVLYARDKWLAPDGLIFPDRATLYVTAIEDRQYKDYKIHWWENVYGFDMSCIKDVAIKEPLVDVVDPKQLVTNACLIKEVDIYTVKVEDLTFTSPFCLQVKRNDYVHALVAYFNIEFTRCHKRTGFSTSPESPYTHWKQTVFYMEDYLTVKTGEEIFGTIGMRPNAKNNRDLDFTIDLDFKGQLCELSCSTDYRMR
rCAG binder – molecules binding r(CAG) RNA repeats | hit rate 1.3% among 370,000 | AID 651821 | inhibition, % at 3 µM | r(CAG) RNA repeat, TO-PRO-1 dye displacement fluorescence;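 active = inhibition above the plate cutoff, the mean of all test compounds on that plate plus 3 SD, cut at about 35% in these data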;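 also: 0% = DMSO alone and 100% = 100 µM mitoxantrone as full dye displacement; higher means more dye released from RNA so lower well fluorescence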
TCR CD3 inh – blocks the human TCR-CD3 interaction; TAMRA-labeled TCR probe fluorescence, biochemical; inhibition, % at 9.4 µM; hit rate 0.37% among 360,000; AID 651800; in the data active = inhibition above about 19%;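 also: recombinant mutant TCR 2C K166C tagged with TAMRA read by polarization; 0% = receptor in buffer alone and 100% = receptor with positive control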
rCAG bind conf – r(CAG) RNA repeat binding, confirmation; shares compounds with rCAG binder; TO-PRO-1 dye displacement fluorescence; inhibition, % at 3 µM; hit rate 70% among 4,300; AID 652065;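 active = inhibition above a per-plate cutoff, the mean inhibition of sample wells plus 3 SD, cut at about 35% in these data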;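 also: loss of TO-PRO-1 fluorescence as compound displaces dye from 1x1 AA loop RNA; 0% = DMSO only wells and 100% = 100 µM mitoxantrone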
DNA CAG counter – disrupts DNA CAG TO-PRO-1 complex, flagging rCAG hits; d(CAG) DNA oligo TO-PRO-1 dye displacement, fluorescence; inhibition, % at 3 µM; AID 652068; hit rate 94% among 4,300; shares compounds with rCAG binder;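 active = inhibition above its plate's cutoff, the mean test-well inhibition plus 3 SD, cut at about 4.8% in these data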;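 also: 0% = DNA dye mix with DMSO and 100% = 100 µM mitoxantrone; hits displace the dye from DNA and so lower well fluorescence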
DNA CAG DR – disrupts DNA CAG TO-PRO-1 complex in dose response. shares compounds with rCAG binder. DNA CAG/GTC duplex TO-PRO-1 dye displacement fluorescence. IC50, µM. hit rate 20% among 250. AID 686960; in the data active = IC50 below about 10 µM
Active calls of the source: *; / = no result given. The list is not random: actives were taken first. Their share in the collection is about 3.3%.

SMILES | mABHD4 FP | SIAE inh | PRMT1 FP inh | rCAG binder | TCR CD3 inh | rCAG bind conf | DNA CAG counter | others
CCCCNS(=O)(=O)/C=C/c1ccc(OC)cc1CNC(=O)OC(C)(C)C | -6 | 0 | 0 | 0 | / | / | /
CCCC/C=C1/[C@H](CC)N(C)C2=N[C@@H](c3ccccc3)CC(=O)N21 | 0 | 5 | 3 | / | / | / | /
O=C(O)c1cc(NC(=S)NC(=O)C(c2ccccc2)c2ccccc2)ccc1Cl | 18 | -2 | -4 | 41* | -3 | 29 | 6.9*
NNC(=O)CSc1c(-c2ccccc2)c2cc(Cl)ccc2[nH]c1=O | 5 | 0 | 4 | 16 | -4 | / | /
O=C1CC(c2ccco2)CC(O)=C1C=Nc1cc(Cl)ccc1O (stereo unspecified) | 25 | 7 | 12 | 37* | 9 | 17 | 6.0*
O=C(CN1c2ccccc2Sc2ccccc21)N/N=C/c1ccc(Cl)cc1Cl | 17 | 8 | 10 | -1 | 1 | / | /
C[C@H](CO)N1C[C@H](C)[C@H](CN(C)C(=O)Nc2ccc(F)cc2)OCc2ccccc2-c2c(n(C)c3ccccc23)C1=O | -11 | -1 | 5 | 8 | -4 | / | /
CCOc1ccc(C(=O)/C=C/Nc2ccc(S(=O)(=O)Nc3onc(C)c3C)cc2)cc1 | 6 | -1 | 0 | 42* | 9 | 64* | 25*
CCCCOc1cccc(C(=O)Nc2ccc(S(=O)(=O)Nc3nnc(CC)s3)cc2)c1 | -45 | -13 | 2 | 80* | -2 | 73* | 37*
CCOC(=O)c1ccccc1NC1CC(=O)N(c2ccccc2C)C1=O (stereo unspecified) | -3 | -4 | 14 | -6 | 9 | / | /
NS(=O)(=O)c1ccc(-c2ccc(/C=N/Nc3ccc(C(=O)O)cc3)o2)cc1 | 18 | -4 | 7 | 17 | -8 | / | /
O=S(=O)(c1ccccc1Br)N(Cc1cn(Cc2ccccc2)nn1)C1CC1 | -1 | 4 | -3 | 0 | / | / | /
Cc1noc(NS(=O)(=O)c2ccc(NC(=O)CSc3nnc4c(n3)[nH]c3ccccc34)cc2)c1C | -11 | -27 | 7 | 65* | 1 | 67* | 32*
Cc1ccc2oc(C(=O)Nc3ccc(S(=O)(=O)Nc4onc(C)c4C)cc3)cc(=O)c2c1 | 0 | -6 | -2 | 16 | 5 | / | /
Cc1ccc(S(=O)(=O)N2[C@@H](c3ccccc3)C(C(=O)O)=CC[C@H]2c2cccc(Cl)c2)cc1 | 11 | 0 | 0 | 12 | -4 | / | /
COC(=O)C[C@H]1c2cc(C(F)(F)F)ccc2S(=O)(=O)N1C1CCCC1 | 0 | -11 | -3 | -4 | -2 | / | /
O=C(NCc1ccco1)C1CCN(S(=O)(=O)c2ccccc2C(F)(F)F)CC1 | -1 | 0 | 3 | 3 | -3 | / | /
CCC(C(=O)Nc1ccc(C(=O)O)cc1NC(=O)C(CC)c1ccccc1)c1ccccc1 (stereo unspecified) | -11 | -2 | 4 | 63* | -5 | 57* | 23*
Cc1c(Cc2ccccc2)c(=O)oc2c(C)c(OC(C)C(=O)N[C@@H](Cc3ccccc3)C(=O)O)ccc12 (stereo partly specified) | -9 | -4 | 14 | 48* | 2 | 61* | 23*
O=C(O)C(c1ccccc1)N1C(=O)/C(=C\c2ccc(-c3ccccc3Cl)o2)SC1=S (stereo unspecified) | 19 | 1 | 19 | 45* | 9 | 87* | 63*
COC(=O)CC[C@H](/C=C/C(=O)OC(C)(C)C)Sc1ccc(C(C)(C)C)cc1 | -5 | -3 | 0 | 1 | / | / | /
FC(F)(F)c1ccccc1Cc1c(-c2ccc(Cl)cc2)nc2ccc(Br)cn12 | -21 | -12 | 6 | 64* | -9 | 14 | 3
O=S(c1cc(Cl)cc(Cl)c1O)c1cc(Cl)cc(Cl)c1O | -84 | 3 | 1 | 40* | -5 | 44* | 11* | DNA CAG DR=9.4*
CC(=O)Nc1ccc(S(=O)(=O)Nc2cccc(C(=O)Nc3ccccc3C(=O)O)c2)cc1 | -16 | -17 | 2 | 47* | 5 | 18 | 4.7*
O=C(O)c1cnn(-c2nc(-c3ccc(Cl)c(Cl)c3)cs2)c1C(F)(F)F | -50 | -14 | 6 | 64* | 1 | 44* | 9.5*
SMILES | mABHD4 FP | SIAE inh | PRMT1 FP inh | rCAG binder | TCR CD3 inh | rCAG bind conf | DNA CAG counter | others
CCc1ccc([C@@H]2CC=C(C(=O)O)[C@H](c3ccc(F)cc3)N2S(=O)(=O)c2ccc(C)cc2)cc1 | -20 | -7 | 2 | 80* | -3 | 62* | 24*
O=C(Nc1cccc(S(=O)(=O)Nc2ccc(Cl)cc2)c1)c1cc2c(s1)CCCC2 | -140 | -135 | -4 | 43* | 15 | 29 | 17*
Cc1ccc(S(=O)(=O)Nc2ccccc2-c2ccccc2NS(=O)(=O)c2ccc(C)cc2)cc1 | -20 | -10 | 4 | 74* | -7 | 89* | 59*
Cc1ccc(N(C(=O)c2ccc(S(=O)(=O)N3CCCC3)cc2)C2C=CS(=O)(=O)C2)cc1 (stereo unspecified) | -3 | -3 | -1 | -1 | -8 | / | /
CCN(CC)CCSc1nc(O)c(Cc2ccccc2)c(=O)n1-c1ccccc1 | 10 | 4 | 20 | 0 | -8 | / | /
Cc1cc(C)c2cc3c(N)c(C(=O)N4CCOCC4)sc3nc2c1 | 2 | 3 | 21 | 9 | -8 | / | /
O=C(CNC(=O)c1cccs1)c1ccc([N+](=O)[O-])cc1 | 1 | 5 | 5 | 4 | -8 | / | /
O=C(C1CCN(c2ncnc3c2sc2cccc(F)c23)CC1)N1CCN(C(=O)C2CCCO2)CC1 (stereo unspecified) | 7 | 6 | 2 | 7 | / | / | /
CCCCn1c(NC(=O)c2ccccc2Cl)c(C#N)c2nc3ccccc3nc21 | -2 | 0 | -2 | 91* | -2 | 85* | 58*
CC(C)(C)c1ccc(CC(=O)N2CCC2(C)C(=O)NS(=O)(=O)Cc2ccccc2)cc1 (stereo unspecified) | -1 | -5 | 1 | 41* | 10 | 36* | 9.3*
Cc1cc(N2C(=O)C(O)=C(C(=O)c3cc4ccccc4o3)C2c2cccc(Cl)c2)no1 (stereo unspecified) | 2 | -6 | 5 | 60* | -12 | 71* | 32* | DNA CAG DR=5.7*
O=C(NCc1ccccc1)OCCN1C(=O)CCC12CCC(c1ccc(Cl)cc1)CC2 (stereo unspecified) | -1 | -6 | 0 | -1 | / | / | /
O=C(O)c1cc(S(=O)(=O)N(Cc2ccccc2)c2ccc(Cl)cc2)ccc1Cl | -11 | -9 | 2 | 54* | 5 | 43* | 9.8*
